T1: Vitamin K-dependent gamma-carboxylase (Rattus norvegicus) (UniProt O88496)
T1 sequence (whole entry): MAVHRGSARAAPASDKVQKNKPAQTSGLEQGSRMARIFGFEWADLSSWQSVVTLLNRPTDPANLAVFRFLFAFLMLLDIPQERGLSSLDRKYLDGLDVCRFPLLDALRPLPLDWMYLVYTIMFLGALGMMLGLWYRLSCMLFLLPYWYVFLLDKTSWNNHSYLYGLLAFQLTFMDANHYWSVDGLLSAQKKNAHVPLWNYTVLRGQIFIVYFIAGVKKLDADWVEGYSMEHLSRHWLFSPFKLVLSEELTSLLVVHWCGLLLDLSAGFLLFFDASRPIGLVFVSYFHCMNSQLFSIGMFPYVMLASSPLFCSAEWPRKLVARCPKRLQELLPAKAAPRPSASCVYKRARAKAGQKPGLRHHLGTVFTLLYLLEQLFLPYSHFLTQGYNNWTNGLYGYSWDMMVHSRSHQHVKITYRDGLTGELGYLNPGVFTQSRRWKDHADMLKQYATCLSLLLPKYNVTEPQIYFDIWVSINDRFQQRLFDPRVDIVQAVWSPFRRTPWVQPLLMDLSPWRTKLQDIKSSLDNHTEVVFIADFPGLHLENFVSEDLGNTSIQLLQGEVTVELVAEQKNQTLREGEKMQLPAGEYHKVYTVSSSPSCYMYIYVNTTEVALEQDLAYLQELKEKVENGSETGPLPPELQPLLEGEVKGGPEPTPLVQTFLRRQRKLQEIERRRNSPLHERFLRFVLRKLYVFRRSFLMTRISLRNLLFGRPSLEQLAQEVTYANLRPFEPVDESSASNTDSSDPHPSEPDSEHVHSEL


Key:
Assay type in all cases: functional
[1] = Carboxylation of 0.25 mM Phe-Leu-Glu-Glu-Leu at a concentration of 1 mM
Method in brief: (§1)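 Inhibition format: the hexapeptide was added at 1, 4.25 or 5.5 mM to a carboxylase reaction containing 0.25 mM H-Phe-Leu-Glu-Glu-Leu-OH as the reference substrate. Carboxylation of the pentapeptide was reported as a percentage. The detailed assay procedure is given only by reference to earlier work.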

[2] = target: T1, Vitamin K-dependent gamma-carboxylase (Rattus norvegicus); test: Compound was evaluated as substrates for vitamin K dependent carboxylase and percent CO2 incorporation was determined at 1 mM concentrations
Method in brief: (§2)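 Vitamin K dependent carboxylase, which needs O2, reduced vitamin K and CO2, was given each hexapeptide directly as substrate at 0.25, 1, 4.25 or 5.5 mM. Carboxylation of Glu to Gla was reported as percent CO2 incorporation. The full assay procedure is given only by reference to earlier work.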

[3] = Carboxylation of 0.25 mM Phe-Leu-Glu-Glu-Leu at a concentration of 5.5 mM; method in brief: as §1
[4] = target: T1, Vitamin K-dependent gamma-carboxylase (Rattus norvegicus); test: Compound was evaluated as substrates for vitamin K dependent carboxylase and percent CO2 incorporation was determined at 0.25 mM concentrations; method in brief: as §2
[5] = target: T1, Vitamin K-dependent gamma-carboxylase (Rattus norvegicus); test: Compound was evaluated as substrates for vitamin K dependent carboxylase and percent CO2 incorporation was determined at 5.5 mM concentrations; method in brief: as §2
[6] = target: T1, Vitamin K-dependent gamma-carboxylase (Rattus norvegicus); test: Compound was evaluated as substrates for vitamin K dependent carboxylase and percent CO2 incorporation was determined at 4.25 mM concentrations; method in brief: as §2
[7] = Carboxylation of 0.25 mM Phe-Leu-Glu-Glu-Leu at a concentration of 4.25 mM; method in brief: as §1
[8] = substrate: CC(C)C[C@H]1NC(=O)[C@H](N)CSSC[C@@H](C(=O)O)NC(=O)[C@@H]2CCCN2C(=O)[C@@H](CCC(=O)O)NC(=O)[C@H](CCC(=O)O)NC1=O; test: (§3) Compound was evaluated as substrates for vitamin K dependent carboxylase and percent CO2 incorporation was determined; method in brief: as §2
[9] = substrate: COC(=O)[C@@H]1CSSC[C@@H](NC(C)=O)C(=O)N[C@H](CC(C)C)C(=O)N[C@@H](CCC(=O)O)C(=O)N[C@H](CCC(=O)O)C(=O)N2CCC[C@H]2C(=O)N1; test: as §3; method in brief: as §2
[10] = substrate: CC(C)C[C@H](NC(=O)[C@H](CC(N)=O)NC(=O)[C@H]1CSSC[C@H](NC(=O)[C@H](CCC(=O)O)NC(=O)[C@H](CCCN=C(N)N)NC(=O)[C@H](CCC(=O)O)NC(=O)[C@H](CC(C)C)NC(=O)[C@@H](N)CC(N)=O)C(=O)N[C@@H](CC(C)C)C(=O)N[C@H](CCC(=O)O)C(=O)N[C@@H](CCC(=O)O)C(=O)N2CCC[C@@H]2C(=O)N1)C(=O)N[C@@H](CCC(=O)O)C(=O)N[C@@H](CCCN=C(N)N)C(=O)N[C@@H](CCC(=O)O)C(=O)N[C@@H](CS)C(=O)O; test: (§4) Compound was evaluated as substrates for vitamin K dependent carboxylase; method in brief: as §2
[11] = substrate: CC(C)C[C@H](NC(=O)[C@H](CCC(=O)O)NC(=O)[C@H](CCC(=O)O)NC(=O)[C@H](CC(C)C)NC(=O)[C@@H](N)Cc1ccccc1)C(=O)O; test: as §4; method in brief: as §2
[12] = substrate: CC(C)C[C@H](NC(=O)[C@@H](N)CC(N)=O)C(=O)N[C@@H](CCC(=O)O)C(=O)N[C@@H](CCCN=C(N)N)C(=O)N[C@@H](CCC(=O)O)C(=O)N[C@@H](CS)C(=O)O; test: as §4; method in brief: as §2

| Incorporation [2] | Incorporation [4] | Incorporation [5] | Incorporation [6] | Molecule | Incorporation [1] | Incorporation [3] | Incorporation [7] | Km [8] | Km [9] | Km [10] | Km [11] | Km [12] |
| --- | --- | --- | --- | --- | --- | --- | --- | --- | --- | --- | --- | --- |
| 60% | 63% | – | 59% | CC(C)C[C@H]1NC(=O)[C@H](N)CSSC[C@@H](C(=O)O)NC(=O)[C@@H](C)NC(=O)[C@@H](CCC(=O)O)NC(=O)[C@H](CCC(=O)O)NC1=O | 94% | – | 83% | – | – | – | – | – |
| 48% | 50% | – | 56% | CC(C)C[C@H]1NC(=O)[C@H](N)CSSC[C@@H](C(=O)O)NC(=O)[C@H](C)NC(=O)[C@@H](CCC(=O)O)NC(=O)[C@H](CCC(=O)O)NC1=O | 103% | – | 85% | – | – | – | – | – |

Further lines, the molecule ahead of its results:

| Molecule | Incorporation [2] | Incorporation [4] | Incorporation [5] | Incorporation [6] | Incorporation [1] | Incorporation [3] | Incorporation [7] | Km [8] | Km [9] | Km [10] | Km [11] | Km [12] |
| --- | --- | --- | --- | --- | --- | --- | --- | --- | --- | --- | --- | --- |
| CC(C)C[C@H]1NC(=O)[C@H](N)CSSC[C@@H](C(=O)O)NC(=O)[C@@H]2CCCN2C(=O)[C@@H](CCC(=O)O)NC(=O)[C@H](CCC(=O)O)NC1=O | 7% | 7.5% | 8.7% | – | 98% | 78% | – | – | – | – | – | – |
| COC(=O)[C@@H]1CSSC[C@@H](NC(C)=O)C(=O)N[C@H](CC(C)C)C(=O)N[C@@H](CCC(=O)O)C(=O)N[C@H](CCC(=O)O)C(=O)N2CCC[C@H]2C(=O)N1 | 2.4% | 3.3% | 2.2% | – | 51% | 54% | – | – | – | – | – | – |
| CC(C)C[C@H](NC(=O)[C@H](C)N)C(=O)N[C@@H](CCC(=O)O)C(=O)N[C@@H](CCC(=O)O)C(=O)N1CCC[C@@H]1C(=O)N[C@@H](C)C(=O)O | 16% | 14% | – | 24% | 99% | – | 134% | – | – | – | – | – |
| Vitamin K-dependent gamma-carboxylase (Rattus norvegicus), O88496 (protein) MAVHRGSARAAPASDKVQKNKPAQTSGLEQGSRMARIFGFEWADLSSWQSVVTLLNRPTDPANLAVFRFLFAFLMLLDIPQERGLSSLDRKYLDGLDVCRFPLLDALRPLPLDWMYLVYTIMFLGALGMMLGLWYRLSCMLFLLPYWYVFLLDKTSWNNHSYLYGLLAFQLTFMDANHYWSVDGLLSAQKKNAHVPLWNYTVLRGQIFIVYFIAGVKKLDADWVEGYSMEHLSRHWLFSPFKLVLSEELTSLLVVHWCGLLLDLSAGFLLFFDASRPIGLVFVSYFHCMNSQLFSIGMFPYVMLASSPLFCSAEWPRKLVARCPKRLQELLPAKAAPRPSASCVYKRARAKAGQKPGLRHHLGTVFTLLYLLEQLFLPYSHFLTQGYNNWTNGLYGYSWDMMVHSRSHQHVKITYRDGLTGELGYLNPGVFTQSRRWKDHADMLKQYATCLSLLLPKYNVTEPQIYFDIWVSINDRFQQRLFDPRVDIVQAVWSPFRRTPWVQPLLMDLSPWRTKLQDIKSSLDNHTEVVFIADFPGLHLENFVSEDLGNTSIQLLQGEVTVELVAEQKNQTLREGEKMQLPAGEYHKVYTVSSSPSCYMYIYVNTTEVALEQDLAYLQELKEKVENGSETGPLPPELQPLLEGEVKGGPEPTPLVQTFLRRQRKLQEIERRRNSPLHERFLRFVLRKLYVFRRSFLMTRISLRNLLFGRPSLEQLAQEVTYANLRPFEPVDESSASNTDSSDPHPSEPDSEHVHSEL | – | – | – | – | – | – | – | 8 mM | 8 mM | 1 µM | 8 mM | 8 mM |

— ChEMBL document CHEMBL1122239, “Synthesis and biological properties of new hexapeptide substrates for vitamin K dependent carboxylase. Evidence for X-Pro cis/trans amide bond interconversions in prothrombin precursor fragment 18-23” (J Med Chem, 1983)
